For four compounds, IC50, inhibition and Activity results are on record in ChEMBL document CHEMBL4118021, “Studies of TAK1-centered polypharmacology with novel covalent TAK1 inhibitors” (Bioorg Med Chem, 2017).

As usually defined, the IC50 is the midpoint of a concentration-inhibition curve.

For data set [1], the system named is BaF3. Nature of the data set: Antiproliferative activity against mouse BA/F3 cells harboring KRAS G12D mutant after 72 hrs by CellTiter-Glo assay. Format: functional, cell-based. The note with it: BaF3, 72 h. In general terms: ATP-based viability assays read luminescence as a measure of living cells.
Data set [2] has as its system BaF3. The data set is described as follows: Antiproliferative activity against mouse BA/F3 cells harboring KRAS G12D mutant after 72 hrs in presence of IL-3 by CellTiter-Glo assay. In kind it is functional, cell-based. The note with it: BaF3, 72 h.
In another data set the test system is SW-620. Nature of the data set: Antiproliferative activity against human SW620 cells harboring KRAS G12V mutant after 72 hrs by CellTiter-Glo assay. Format: functional, cell-based. The note with it: SW-620, 72 h.
The next data set concerns SK-CO-1. The data set is described as follows: Antiproliferative activity against human SKCO1 cells harboring KRAS G12V mutant after 72 hrs by CellTiter-Glo assay. Format: functional, cell-based. The conditions noted are these: SK-CO-1, 72 h.
The test system of a further data set is PANC-1. The data set is described as follows: Antiproliferative activity against human PANC1 cells harboring KRAS G12D mutant after 72 hrs by CellTiter-Glo assay. The note with it: PANC-1, 72 h. In kind it is functional, cell-based.
In another data set the test system is ASPC1. The data set is described as follows: Antiproliferative activity against human AsPC1 cells harboring KRAS G12D mutant after 72 hrs by CellTiter-Glo assay. In kind it is functional, cell-based. The note with it: ASPC1, 72 h.
A short description of data set [3]: Antiproliferative activity against human SW156 cells harboring wild type KRAS after 72 hrs by CellTiter-Glo assay. Format: functional, cell-based.
Data set [4] can be described thus: Antiproliferative activity against human URMC6 cells harboring wild type KRAS after 72 hrs by CellTiter-Glo assay. Format: functional, cell-based.
In data set [5] the target is T1, Mitogen-activated protein kinase kinase kinase 7 (Homo sapiens) (UniProt O43318).
T1 sequence (whole entry): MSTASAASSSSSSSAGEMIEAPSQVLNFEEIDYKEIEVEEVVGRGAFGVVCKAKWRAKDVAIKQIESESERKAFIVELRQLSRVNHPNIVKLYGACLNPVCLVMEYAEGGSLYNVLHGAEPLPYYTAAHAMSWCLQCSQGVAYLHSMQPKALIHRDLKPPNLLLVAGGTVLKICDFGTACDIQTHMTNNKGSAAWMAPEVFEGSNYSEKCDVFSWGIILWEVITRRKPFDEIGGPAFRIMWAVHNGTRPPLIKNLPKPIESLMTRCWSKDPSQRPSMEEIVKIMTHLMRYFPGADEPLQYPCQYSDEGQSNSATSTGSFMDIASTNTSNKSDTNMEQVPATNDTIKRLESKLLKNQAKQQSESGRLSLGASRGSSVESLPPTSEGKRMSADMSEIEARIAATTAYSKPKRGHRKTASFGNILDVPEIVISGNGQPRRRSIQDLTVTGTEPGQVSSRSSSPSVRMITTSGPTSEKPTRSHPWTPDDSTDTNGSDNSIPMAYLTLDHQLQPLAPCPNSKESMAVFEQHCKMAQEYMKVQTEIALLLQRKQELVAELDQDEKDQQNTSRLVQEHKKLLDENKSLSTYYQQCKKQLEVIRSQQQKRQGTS
Nature of the data set: Inhibition of biotin-labeled N-(2-(2-(2-(2-(4-(4-((4-((2-Acrylamidophenyl)amino)-5-chloropyrimidin-2-yl)amino)phenyl)piperazin-1-yl)ethoxy)ethoxy)ethoxy)ethyl)-5-((3aS,4S,6aR)-2-oxohexahydro-1H-thieno[3,4-d]imidazol-4-yl)pentanamide probe binding to TAK1 in human NCI-H358 cells at 10 uM after 6 hrs by immunoblot based competitive pull down assay. Format: cell-based. Summed up: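 H358 cells given 1 or 10 μM compound for 6 h, medium removed, cells rinsed twice with cold PBS and lysed in MPER buffer. Lysates incubated overnight at 4 °C with 1 μM biotinylated covalent probe, captured on streptavidin beads, and TAK1 recovery assessed by immunoblotting with anti-TAK1 antibody.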
Background: A western blot detects proteins with antibodies after separation by electrophoresis.

Data set [6] addresses T1, Mitogen-activated protein kinase kinase kinase 7 (Homo sapiens). Nature of the data set: Inhibition of TAK1 in RA patient-derived synovial fibroblasts assessed as inhibition of TNFalpha-induced cytokine secretion at 3 uM preincubated for 3 hrs followed by TNFalpha stimulation measured after 18 hrs by sandwich immunoassay. Summed up:
(§1)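 Primary RA synovial fibroblasts (donor RA2159) seeded 1000 cells/well and grown ~24 h at 37 °C, 5% CO2. Starved overnight in basal medium, then ~4 h in basal medium with 0.1% BSA. Two adjacent wells pooled per replicate, in biological duplicate. Supernatants diluted 1:3 and run on Luminex 27-plex/21-plex sandwich immunoassays for 48 analytes, with spiked-ligand and mock-supernatant background controls.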

For data set [7] the target is unchanged. Nature of the data set: Inhibition of TAK1 in RA patient-derived synovial fibroblasts assessed as inhibition of IL-1alpha-induced cytokine secretion at 3 uM preincubated for 3 hrs followed by IL-1alpha stimulation measured after 18 hrs by sandwich immunoassay. Summed up: as §1
Data set [8] shares this target. Nature of the data set: Inhibition of TAK1 in RA patient-derived synovial fibroblasts assessed as inhibition of poly(I:C)-induced cytokine secretion at 3 uM preincubated for 3 hrs followed by poly(I:C) stimulation measured after 18 hrs by sandwich immunoassay. In short, it runs like this:
as §1

In data set [9] the target is T2, Mitogen-activated protein kinase kinase kinase 7 (Homo sapiens, UniProt O43318).
T2 sequence (O43318 whole entry): T1 sequence (whole entry)
Nature of the data set: Inhibition of TAK1 (unknown origin) by LanthaScreen assay. In general terms: TR-FRET usually uses a lanthanide donor and a delayed reading to cut background.

For data set [10], the system named is BaF3. Nature of the data set: Antiproliferative activity against mouse BA/F3 cells after 72 hrs by CellTiter-Glo assay. Format: cell-based. The conditions noted are these: BaF3, 72 h.
In data set [11] the test system is BaF3. The data set is described as follows: Antiproliferative activity against mouse BA/F3 cells harboring NRAS G12D mutant after 72 hrs by CellTiter-Glo assay. In kind it is functional, cell-based. The note with it: BaF3, 72 h. In short, it runs like this: (§2)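 Ba/F3 parental or RAS-transformed cells were seeded at 1000 viable cells/well, without or with IL-3 as the line states, at 37 °C and 5% CO2. After 4 h, nine four-fold serial dilutions were added in triplicate (final 0.5–30,000 nM, 0.3% DMSO). DMSO wells served as 100% viability.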

Data set [12] concerns BaF3. Nature of the data set: Antiproliferative activity against mouse BA/F3 cells harboring NRAS G12D mutant after 72 hrs in presence of IL-3 by CellTiter-Glo assay. In kind it is functional, cell-based. The conditions noted are these: BaF3, 72 h. In short, it runs like this: as §2
The subject of the next data set is MOLM-14. Nature of the data set: Antiproliferative activity against human MOLM14 cells harboring FLT3-ITD mutant at […] to […] nM after 72 hrs by CellTiter-Glo assay. Format: functional, cell-based.
The test system of another data set is NALM-6. Nature of the data set: Antiproliferative activity against human NALM6 cells harboring NARS A146T mutant at […] to […] nM after 72 hrs by CellTiter-Glo assay. Format: functional, cell-based.
Data set [13] concerns NCI-H23. The data set is described as follows: Antiproliferative activity against human NCI-H23 cells harboring KRAS G12C mutant after 72 hrs by CellTiter-Glo assay. Format: functional, cell-based. Summed up:
(§3)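 NCI-H23 or NCI-H358 cells seeded at 2000 cells/well and grown 48 h before drug. Varying doses were added and cells incubated 72 h. Viability was read as CellTiter-Glo luminescence, and growth-inhibition IC50 was calculated from dose-response curves.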

Data set [14] has as its system NCI-H358. The data set is described as follows: Antiproliferative activity against human NCI-H358 cells harboring KRAS G12C mutant after 72 hrs by CellTiter-Glo assay. In kind it is functional, cell-based. In short, it runs like this: as §3
The next data set concerns HEL. Nature of the data set: Antiproliferative activity against human HEL cells at […] to […] nM after 72 hrs by CellTiter-Glo assay. Format: functional, cell-based.
A further data set has as its system U-937. Nature of the data set: Antiproliferative activity against human U937 cells at […] to […] nM after 72 hrs by CellTiter-Glo assay. Format: functional, cell-based.
In data set [15] the target is Receptor-type tyrosine-protein kinase FLT3 (Homo sapiens, UniProt P36888). The data set is described as follows: Inhibition of FLT3 (unknown origin).
Receptor-type tyrosine-protein kinase FLT3, sequence (P36888 whole entry): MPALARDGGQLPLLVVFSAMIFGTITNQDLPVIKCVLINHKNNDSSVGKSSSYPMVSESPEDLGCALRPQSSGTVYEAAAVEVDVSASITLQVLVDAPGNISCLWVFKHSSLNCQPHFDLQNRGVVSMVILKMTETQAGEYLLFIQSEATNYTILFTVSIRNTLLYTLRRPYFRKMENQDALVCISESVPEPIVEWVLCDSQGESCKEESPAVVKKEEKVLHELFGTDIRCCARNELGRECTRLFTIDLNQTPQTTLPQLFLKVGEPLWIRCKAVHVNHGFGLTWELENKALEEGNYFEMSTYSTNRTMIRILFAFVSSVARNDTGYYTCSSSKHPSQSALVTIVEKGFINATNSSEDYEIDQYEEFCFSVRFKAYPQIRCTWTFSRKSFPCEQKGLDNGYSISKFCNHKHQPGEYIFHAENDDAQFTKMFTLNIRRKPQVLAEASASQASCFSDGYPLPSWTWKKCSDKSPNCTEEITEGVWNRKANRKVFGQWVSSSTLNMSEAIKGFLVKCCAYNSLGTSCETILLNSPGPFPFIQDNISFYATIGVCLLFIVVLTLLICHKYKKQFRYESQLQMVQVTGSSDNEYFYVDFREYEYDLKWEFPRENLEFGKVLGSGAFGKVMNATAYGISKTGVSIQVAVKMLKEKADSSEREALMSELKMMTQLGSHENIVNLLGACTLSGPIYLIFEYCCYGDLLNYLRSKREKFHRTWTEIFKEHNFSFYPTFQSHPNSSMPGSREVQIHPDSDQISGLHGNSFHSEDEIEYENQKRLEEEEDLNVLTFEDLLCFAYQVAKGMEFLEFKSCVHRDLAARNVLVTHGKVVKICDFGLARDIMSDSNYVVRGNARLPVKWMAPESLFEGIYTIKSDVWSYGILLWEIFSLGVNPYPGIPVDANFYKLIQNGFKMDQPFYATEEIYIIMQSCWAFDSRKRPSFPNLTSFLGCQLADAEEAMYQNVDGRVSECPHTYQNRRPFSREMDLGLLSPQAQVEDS
Data set [16] can be described thus: Increase in secretion of basic-FGF in TNFalpha activated RA patient-derived synovial fibroblasts at 0.6 to 3 uM preincubated for 3 hrs followed by TNFalpha stimulation measured after 18 hrs by sandwich immunoassay. The note with it: human. Summed up:
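Primary RA patient synovial fibroblasts (donor RA2159) were seeded at 1000 cells/well, grown about 24 h, then starved overnight and again about 4 h in basal medium with 0.1% BSA. Cells were pre-incubated 3 h with inhibitor (0.6 or 3 μM) or DMSO, then stimulated 18 h with 10 ng/mL TNFα. Paired wells were pooled, in biological duplicate. Pooled supernatants were diluted 1:3 and read on Luminex bead sandwich immunoassays, with mock-medium background and spiked-ligand controls.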

For data set [17], the system named is NCI-H23. The data set is described as follows: Antiproliferative activity against human NCI-H23 cells harboring KRAS G12C mutant at. In kind it is functional, cell-based.
For data set [18], the system named is NCI-H358. Nature of the data set: Antiproliferative activity against human NCI-H358 cells harboring KRAS G12C mutant at. Format: functional, cell-based.

Active and inactive are the calls of the source. The calls are words filed in the database; no cut-off is given here.

With `CCC(=O)Nc1ccccc1Oc1nc(Nc2ccc(N3CCN(C)CC3)cc2)ncc1Cl`, the IC50 in the data set with BaF3 [1] came out at 191 nM; in the data set on BaF3 [2], 60 nM; with SW-620, 707 nM; in the data set with SK-CO-1 it was 213 nM; in the data set on PANC-1 it was 1360 nM; in the data set on ASPC1, 2700 nM. Moreover, the IC50 in data set [3] is 3730 nM; in data set [4], 444 nM. The inhibition entry in [5], in data set [6], in data set [7] and in data set [8] was “inactive” throughout.
On to `CN1CCN(c2ccc(Nc3ncc(Cl)c(Nc4ccccc4NC(=O)CCl)n3)cc2)CC1`, for which the IC50 worked out at 25 nM in data set [9]; 206 nM in the data set on BaF3 [10]; 31 nM with BaF3 [1]; 376 nM with BaF3 [2]; 10 nM in the data set on BaF3 [11]; 178 nM with BaF3 [12]. The outcome in the data set on MOLM-14, in the data set on NCI-H23 [13], with NCI-H358 [14] and in the data set on U-937 was Active. The outcome in the data set on NALM-6 and with HEL was inactive. Further, the inhibition result in data set [5] is “Active”.
Turning to `C=CC(=O)Nc1ccccc1Oc1nc(Nc2ccc(N3CCN(C)CC3)cc2)ncc1Cl`, the IC50 in [9] is 5.1 nM; with BaF3 [10], 274 nM; in the data set with BaF3 [1], 28 nM; in the data set with BaF3 [2], 93 nM; in the data set on BaF3 [11], 10 nM; in the data set with BaF3 [12] it was 61 nM. Besides, the 50% inhibitory concentration (IC50) in [15] came to 0.63 nM; with SW-620, 767 nM; in the data set on SK-CO-1 it was 294 nM; in the data set on PANC-1, 1260 nM; in the data set with ASPC1, 1850 nM; in [3] it was 2880 nM. Moreover, in [4], half-maximal inhibition (IC50) required 524 nM. Moreover, the result in the data set with MOLM-14, with NCI-H23 [13], in the data set with NCI-H358 [14] and in the data set on U-937 was Active. For the same compound, the outcome in the data set on NALM-6 and with HEL was inactive. Further, the inhibition result in data set [5], in data set [6], in [7] and in [8] was “Active” in each case. In addition, in data set [16], the Activity result is “Toxic”.
Take `N#CC[C@H](C1CCCC1)n1cc(-c2ncnc3[nH]ccc23)cn1`: the outcome in the data set with NCI-H23 [17] and with NCI-H358 [18] was Active.
